A short description of series [1]: Drug uptake in nucleus of human U251 cells at 2 uM after 12 to 14 hrs by confocal microscopy in presence of calf thymus DNA. The settings on record: u-251, 2 µM. It is filed as ADME, cell-based. In outline:
(§1)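 Cells grown 24 h in glass-bottom dishes, then given 2 µM polyamide in fresh medium for 12-14 h at 37°C, 5% CO2, and imaged live with a 40× oil objective using fluorescein filters. Calibration standards were polyamide serial dilutions in medium with 500 μM bp sonicated calf thymus DNA. Nuclear concentration was interpolated from the linear calibration curve. At least three images per condition, at least ten cells per image; cell cycles unsynchronized.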

For series [2], the system named is U-251. Nature of the series: Drug level in human U251 cells at 0.4 uM after 12 to 14 hrs flow cytometry. It is filed as ADME, cell-based. The settings on record: u-251, 0.4 µM. In short, it runs like this: (§2)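 Cells at 1.33×10^5 cells/mL grown 24 h, medium replaced, polyamide added at 0, 0.4, 2 or 10 μM final, 12-14 h at 37°C, 5% CO2. Washed, resuspended in HBSS at 5×10^5 cells/mL. 10,000 cells per sample read in the fluorescein channel. Fluorophores per cell interpolated from a linear curve of the five highest Rainbow bead peaks, then divided by a modeled nuclear volume of 1×10^-12 L (cylinder, radius 10 µm, height 5 µm).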

A short description of series [3]: Drug uptake in nucleus of human HeLa cells at 2 uM after 12 to 14 hrs by confocal microscopy in presence of calf thymus DNA. It is filed as ADME, cell-based. In short, it runs like this:
as §1

Series [4] has as its system U-251. Nature of the series: Drug level in human U251 cells at 2 uM after 12 to 14 hrs flow cytometry. The series is classed as ADME, cell-based. The settings on record: u-251, 2 µM. In outline: as §2
On the technique in general: In flow cytometry, cells or beads pass a laser one at a time.

Series [5] can be described thus: Binding affinity to DNA 5'WTWCGW3' sequence. In outline: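 Labeled DNA equilibrated with polyamide 14-16 h at 22°C in 10 mM Tris-HCl, 10 mM KCl, 10 mM MgCl2, 5 mM CaCl2, pH 7.0, then cleaved with DNase I. Binding isotherms built from normalized theta values.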
The subject of series [6] is U-251. Nature of the series: Cytotoxicity against human U251 cells assessed as cell viability by trypan blue assay. The series is classed as functional. In outline: (§3)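 Following 12-14 h polyamide exposure (0, 0.4, 2 or 10 μM final) at 37°C, 5% CO2, cells were trypsinized, pelleted and resuspended in HBSS (no Mg2+/Ca2+, 2.5 mg/mL BSA, 10 mM HEPES, pH 7.0-7.2). Viability was checked by trypan blue staining before flow cytometry.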

For a further series, the system named is DNA. Nature of the series: Binding affinity to calf thymus DNA at 2 uM assessed as fluorescence enhancement by steady-state fluorimetry relative to control. The settings on record: Bos taurus. The series is classed as nucleic-acid assay. In short, it runs like this: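 Sonicated calf thymus DNA serially diluted in supplemented medium (0 to 1000 μM bp), polyamide at 2 μM final. Excitation 490 nm, emission scanned 500-650 nm, 2 nm slits, room temperature. Enhancement taken as the DNA-bound fluorescence relative to the DNA-free emission.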

The test system of series [7] is U-251. Nature of the series: Induction of nuclear localization in human U251 cells at 2 uM after 12 to 14 hrs by confocal laser scanning microscopy. It is filed as functional, cell-based. In outline:
(§4)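 Live cells were incubated 12-14 h at 37°C, 5% CO2 with 2 µM polyamide and imaged directly by confocal microscopy with fluorescein filters. Nuclear staining was scored qualitatively against medium fluorescence; a positive score means nuclear signal exceeds that of the medium.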

In series [8] the test system is U-251. Nature of the series: Drug level in human U251 cells at 10 uM after 12 to 14 hrs flow cytometry. It is filed as ADME, cell-based. The settings on record: u-251, 10 µM. In outline:
as §2

For series [9], the system named is HeLa. Nature of the series: Inhibition of VEGF expression in human HeLa cells by quantitative RT-PCR. It is filed as functional, cell-based.
Series [10] relates to HeLa. Nature of the series: Induction of nuclear localization in human HeLa cells at 2 uM after 12 to 14 hrs by confocal laser scanning microscopy. It is filed as functional, cell-based. In outline:
as §4

Series [11] concerns HeLa. Nature of the series: Cytotoxicity against human HeLa cells assessed as cell viability by trypan blue assay. The series is classed as functional. In outline:
as §3

Series [12] has as its system HeLa. Nature of the series: Drug level in human HeLa cells at 2 uM after 12 to 14 hrs flow cytometry. It is filed as ADME, cell-based. In short, it runs like this:
as §2

The test system of series [13] is HeLa. Nature of the series: Drug level in human HeLa cells at 0.4 uM after 12 to 14 hrs flow cytometry. It is filed as ADME, cell-based. In outline: as §2
In series [14] the test system is HeLa. Nature of the series: Drug level in human HeLa cells at 10 uM after 12 to 14 hrs flow cytometry. It is filed as ADME, cell-based. In short, it runs like this: as §2

Activity calls are given as the source filed them. No cut-off for these calls is given here. Some results are limits rather than exact numbers.

On to `Cn1cc(NC(=O)c2cc(NC(=O)c3nc(NC(=O)c4cc(NC(=O)[C@H](N)CCNC(=O)c5nc(NC(=O)c6cc(NC(=O)c7cc(NC(=O)c8sccc8Cl)cn7C)cn6C)cn5C)cn4C)cn3C)cn2C)cc1C(=O)NCCC(=O)NCCCNC(=S)Nc1ccc(-c2c3ccc(=O)cc-3oc3cc(O)ccc23)c(C(=O)O)c1`, for which the Drug uptake in series [1] came to 1.6 µM; in the series with U-251 [2], 0.09 µM; in [3], 0.5 µM; in the series with U-251 [4], 0.34 µM; with U-251 [8] it was 0.84 µM; in the series with HeLa [12] it was 0.09 µM. For the same compound, the Drug uptake in the series on HeLa [13] came to 0.02 µM; with HeLa [14], 0.2 µM. The compound also registered a Ka in series [5] of 3.8 ×10⁹ /M. The Activity in the series on U-251 [6] and in the series with HeLa [11] was above 95% each time. Also, in the series on DNA, the fold change (FC) amounted to 14. In addition, the outcome in the series with U-251 [7], with HeLa [9] and with HeLa [10] was Active.

Source of the values: ChEMBL document CHEMBL1151777, “Quantitating the concentration of Py-Im polyamide-fluorescein conjugates in live cells” (Bioorg Med Chem Lett, 2008).
